Reference: ChEMBL document CHEMBL2010740, “Synthesis and evaluation of 2-amido-3-carboxamide thiophene CB₂ receptor agonists for pain management” (Bioorg Med Chem Lett, 2012)

What was measured:
[1] = AUC in rat at 10 umol/kg, po; type: ADME, organism-based; conditions: plasma
[2] = tested on: Rattus norvegicus; test: Analgesic activity in rat incision model of post-operative pain assessed as reduction in paw withdrawal latency at 3 umol/kg, ip administered 90 mins post-surgical incision measured after 30 mins; type: functional; design: scale not given: the % may be the effect or the level left
[3] = tested on: Rattus norvegicus; test: Analgesic activity in ip dosed rat incision model of post-operative pain assessed as reduction in paw withdrawal latency administered 90 mins post-surgical incision measured after 30 mins; type: functional, organism-based
[4] = AUC in rat at 10 umol/kg, ip; type: ADME, organism-based; conditions: plasma
[5] = tested on: Rattus norvegicus; test: Analgesic activity in rat chronic constriction injury model of neuropathic pain assessed as reduction in mechanical allodynia at 3 umol/kg, ip administered 2 weeks post-surgery measured after 30 mins; type: functional; design: scale not given: the % may be the effect or the level left
[6] = Cmax in rat at 10 umol/kg, po; type: ADME, organism-based; design: dose 10 umol/kg, route oral; conditions: in vivo
[7] = molecular target: T1, Cannabinoid receptor 2 (Rattus norvegicus) (UniProt Q9QZN9); test: Agonist activity at rat recombinant CB2 receptor expressed in HEK293 cells co-expressing chimeric Gaq/o protein by FLIPR assay by FLIPR assay relative to CP55940; type: functional, cell-based
T1 sequence (whole entry): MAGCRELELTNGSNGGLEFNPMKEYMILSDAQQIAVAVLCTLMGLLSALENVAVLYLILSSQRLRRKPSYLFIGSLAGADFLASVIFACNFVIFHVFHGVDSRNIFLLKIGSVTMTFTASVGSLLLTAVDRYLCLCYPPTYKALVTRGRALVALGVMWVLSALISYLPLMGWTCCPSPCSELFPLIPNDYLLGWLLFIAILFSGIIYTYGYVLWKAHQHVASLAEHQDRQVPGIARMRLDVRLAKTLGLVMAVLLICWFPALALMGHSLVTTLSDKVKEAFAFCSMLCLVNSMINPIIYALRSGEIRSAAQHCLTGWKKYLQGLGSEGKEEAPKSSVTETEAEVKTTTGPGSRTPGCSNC
Procedure, shortened: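 FLIPR functional assay in HEK 293 cells stably co-expressing chimeric Gαq/o protein and the CB receptor. Net peak evoked response was compared with the peak response to CP-55,940.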

[8] = molecular target: Cannabinoid receptor 1 (Rattus norvegicus, UniProt P20272); test: Agonist activity at rat recombinant CB1 receptor expressed in HEK293 cells assessed as inhibition of forskolin-induced cAMP production after 20 mins by ELISA; type: functional, cell-based
Cannabinoid receptor 1 (Rattus norvegicus, UniProt P20272), sequence (P20272 whole entry): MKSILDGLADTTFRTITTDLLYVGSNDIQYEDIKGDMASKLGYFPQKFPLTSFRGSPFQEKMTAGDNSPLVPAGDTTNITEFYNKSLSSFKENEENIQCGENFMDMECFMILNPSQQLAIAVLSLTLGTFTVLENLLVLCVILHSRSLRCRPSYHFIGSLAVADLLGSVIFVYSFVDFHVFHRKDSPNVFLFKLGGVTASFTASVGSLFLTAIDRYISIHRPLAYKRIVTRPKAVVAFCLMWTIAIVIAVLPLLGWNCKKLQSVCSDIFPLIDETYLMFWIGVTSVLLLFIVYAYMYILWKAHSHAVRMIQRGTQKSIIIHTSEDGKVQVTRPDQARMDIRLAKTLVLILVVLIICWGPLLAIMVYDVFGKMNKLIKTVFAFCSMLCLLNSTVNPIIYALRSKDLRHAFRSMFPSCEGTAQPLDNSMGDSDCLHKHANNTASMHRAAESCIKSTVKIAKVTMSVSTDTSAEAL
Procedure, shortened: (§1)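 cAMP assay in HEK 293 cells stably expressing the relevant CB receptor, with a fixed concentration of forskolin. cAMP was quantified by ELISA. Activation is given as percent of the CP-55,940 control response.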

[9] = tested on: Rattus norvegicus; test: Neurotoxicity in rat assessed as decrease in spontaneous locomotory activity at 30 umol/kg, ip after 30 mins; type: toxicity, organism-based; design: scale not given: the % may be the effect or the level left; conditions: in vivo, 0.5 h
Procedure, shortened: (§2)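 Spontaneous horizontal locomotor activity in rats. Compound was given intraperitoneally 30 min before testing.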

[10] = Half life in rat at 10 umol/kg, ip; type: ADME, organism-based; conditions: in vivo
[11] = tested on: Rattus norvegicus; test: Analgesic activity in rat complete Freund's adjuvant model of chronic inflammatory pain assessed as reduction in thermal hyperalgesia at 10 umol/kg, ip administered 48 hrs after CFA-challenge measured after 60 mins; type: functional; design: scale not given: the % may be the effect or the level left
[12] = Cmax in rat at 10 umol/kg, ip; type: ADME, organism-based; design: dose 10 umol/kg, route intraperitoneal; conditions: in vivo
[13] = Tmax in rat at 10 umol/kg, po; type: ADME, organism-based; conditions: in vivo
[14] = Oral bioavailability in rat at 10 umol/kg; type: ADME, organism-based; conditions: in vivo
[15] = tested on: Rattus norvegicus; test: Neurotoxicity in ip dosed rat assessed as decrease in spontaneous locomotory activity after 30 mins; type: toxicity, organism-based; conditions: in vivo, 0.5 h; procedure, shortened: as §2
[16] = tested on: Rattus norvegicus; test: Analgesic activity in rat spinal nerve ligation model of neuropathic pain assessed as […] at 10 umol/kg, ip administered 2 weeks post-surgery measured after 30 mins; type: functional; design: scale not given: the % may be the effect or the level left
Procedure, shortened: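 Rat spinal nerve ligation (Chung) neuropathic pain model. Dosing was intraperitoneal, two weeks after surgery and 30 min before testing. Read-out was mechanical allodynia (paw withdrawal threshold), given as a dose–response.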

[17] = molecular target: T2, Cannabinoid receptor 2 (Rattus norvegicus, UniProt Q9QZN9); test: Agonist activity at rat recombinant CB2 receptor expressed in HEK293 cells assessed as inhibition of forskolin-induced cAMP production after 20 mins by ELISA; type: functional, cell-based; procedure, shortened: as §1
T2 sequence (Q9QZN9 whole entry): T1 sequence (whole entry)

[18] = molecular target: T2, Cannabinoid receptor 2; test: Displacement of [3H]CP-55940 from rat recombinant CB2 receptor expressed in HEK293 cells after 90 mins; type: cell-based
Procedure, shortened: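 Competitive binding: [³H]CP-55,940 displaced from membranes of HEK 293 cells stably transfected with human or rat CB₂, or CHO cells stably transfected with human or rat CB₁. Reported as pKi. Determinations >2 (duplicate of duplicate).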

[19] = molecular target: Cannabinoid receptor 2 (Homo sapiens, UniProt P34972); test: Agonist activity at human recombinant CB2 receptor expressed in HEK293 cells assessed as inhibition of forskolin-induced cAMP production after 20 mins by ELISA; type: functional, cell-based; procedure, shortened: as §1
Cannabinoid receptor 2 (Homo sapiens, UniProt P34972), sequence (P34972 whole entry): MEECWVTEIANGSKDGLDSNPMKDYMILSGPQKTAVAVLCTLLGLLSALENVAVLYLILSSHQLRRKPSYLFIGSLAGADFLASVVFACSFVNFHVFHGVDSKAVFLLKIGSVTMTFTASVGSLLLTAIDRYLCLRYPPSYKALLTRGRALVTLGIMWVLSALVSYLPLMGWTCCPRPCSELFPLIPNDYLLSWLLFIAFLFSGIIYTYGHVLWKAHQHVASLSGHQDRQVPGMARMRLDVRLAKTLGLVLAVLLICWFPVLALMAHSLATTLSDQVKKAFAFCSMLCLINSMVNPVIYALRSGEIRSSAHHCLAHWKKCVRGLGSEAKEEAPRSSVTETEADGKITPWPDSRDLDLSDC

[20] = tested on: Rattus norvegicus; test: Analgesic activity in rat complete Freund's adjuvant model of chronic inflammatory pain assessed as latency in paw withdrawal at 30 umol/kg, po administered 48 hrs after CFA-challenge measured after 60 mins; type: functional
[21] = tested on: Rattus norvegicus; test: Neurotoxicity in rat assessed as decrease in spontaneous locomotory activity at 100 umol/kg, ip after 30 mins; type: toxicity, organism-based; design: scale not given: the % may be the effect or the level left; conditions: in vivo, 0.5 h; procedure, shortened: as §2
[22] = Metabolic stability in rat microsomes assessed as compound remaining after 30 mins; type: ADME, Microsome; conditions: read-out: Stability
Procedure, shortened: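 Metabolic stability: compound incubated with human or rat liver microsomes. Percent parent remaining was measured after 30 min.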

[23] = molecular target: Cannabinoid receptor 1 (Homo sapiens, UniProt P21554); test: Agonist activity at human recombinant CB1 receptor expressed in HEK293 cells assessed as inhibition of forskolin-induced cAMP production after 20 mins by ELISA; type: functional, cell-based; procedure, shortened: as §1
Cannabinoid receptor 1 (Homo sapiens, UniProt P21554), sequence (P21554 whole entry): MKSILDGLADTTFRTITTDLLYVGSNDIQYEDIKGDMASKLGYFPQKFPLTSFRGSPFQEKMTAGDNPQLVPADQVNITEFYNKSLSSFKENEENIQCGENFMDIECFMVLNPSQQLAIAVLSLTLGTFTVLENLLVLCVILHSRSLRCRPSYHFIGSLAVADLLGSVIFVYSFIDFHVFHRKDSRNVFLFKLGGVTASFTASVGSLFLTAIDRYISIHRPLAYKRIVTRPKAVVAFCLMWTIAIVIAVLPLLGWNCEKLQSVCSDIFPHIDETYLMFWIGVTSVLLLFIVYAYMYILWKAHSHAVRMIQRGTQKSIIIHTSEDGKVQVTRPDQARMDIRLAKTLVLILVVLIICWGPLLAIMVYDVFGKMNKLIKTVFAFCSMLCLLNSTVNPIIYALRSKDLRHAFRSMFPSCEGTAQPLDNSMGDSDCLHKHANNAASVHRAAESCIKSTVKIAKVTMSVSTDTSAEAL

[24] = Volume of distribution during terminal phase in rat at 3 umol/kg, iv; type: ADME, organism-based; conditions: in vivo, read-out: Vbeta
[25] = tested on: Rattus norvegicus; test: Neurotoxicity in rat assessed as decrease in spontaneous locomotory activity at 10 umol/kg, ip after 30 mins; type: toxicity, organism-based; design: scale not given: the % may be the effect or the level left; conditions: in vivo, 0.5 h; procedure, shortened: as §2
[26] = tested on: Rattus norvegicus; test: Analgesic activity in rat chronic constriction injury model of neuropathic pain assessed as reduction in mechanical allodynia at 30 umol/kg, ip administered 2 weeks post-surgery measured after 30 mins; type: functional; design: scale not given: the % may be the effect or the level left

For `CCCNC(=O)c1c(NC(=O)C23CC4CC(CC2C4)C3)sc2c1CCOC2`, the AUC [1] was 123 ng·h/mL, the Activity [2] was 21% and the Activity [3] was “Dose-dependent effect”. The AUC [4] was 1020 ng·h/mL, the Activity [5] was 22% and the Cmax [6] was 39 ng/mL. The Imax [7] was 79%, the IC50 [8] was 1410 nM and the Activity [9] was 50%. It also gave a half-life [10] of 6.7 h, an Activity [11] of 74% and a Cmax [12] of 150 ng/mL. The Tmax [13] was 1.2 h, the bioavailability [14] was 11% and the Activity [15] was “Dose-dependent effect”. For the same compound, the Activity [16] was 29%, the IC50 [17] was 9.33 nM and the Ki [18] was 33.9 nM. For the same compound, the IC50 [19] was 1.95 nM, the Activity [20] was 24% and the Activity [21] was 83%. For the same compound, the remaining at 0.5 h [22] was 5%, the IC50 [23] was 3470 nM and the Vd [24] was 8.7 L/kg. It also gave an Activity [25] of 18% and an Activity [26] of 74%.
